Experimental data published in ChEMBL document CHEMBL3525985, “Regiospecificity and stereospecificity of human UDP-glucuronosyltransferases in the glucuronidation of estriol, 16-epiestriol, 17-epiestriol, and 13-epiestradiol” (Drug Metab Dispos, 2013).

Experiments:
Assay type in all cases: ADME
[1] = molecular target: T1, UDP-glucuronosyltransferase 2B17 (Homo sapiens, UniProt O75795); assay: Drug metabolism assessed as recombinant human C-terminal His-tagged UGT2B17-mediated 16-epiestriol-17-glucuronide formation at 5 mg after 5 hrs by NMR spectroscopic analysis in presence of UDPGA
T1 sequence (O75795 whole entry): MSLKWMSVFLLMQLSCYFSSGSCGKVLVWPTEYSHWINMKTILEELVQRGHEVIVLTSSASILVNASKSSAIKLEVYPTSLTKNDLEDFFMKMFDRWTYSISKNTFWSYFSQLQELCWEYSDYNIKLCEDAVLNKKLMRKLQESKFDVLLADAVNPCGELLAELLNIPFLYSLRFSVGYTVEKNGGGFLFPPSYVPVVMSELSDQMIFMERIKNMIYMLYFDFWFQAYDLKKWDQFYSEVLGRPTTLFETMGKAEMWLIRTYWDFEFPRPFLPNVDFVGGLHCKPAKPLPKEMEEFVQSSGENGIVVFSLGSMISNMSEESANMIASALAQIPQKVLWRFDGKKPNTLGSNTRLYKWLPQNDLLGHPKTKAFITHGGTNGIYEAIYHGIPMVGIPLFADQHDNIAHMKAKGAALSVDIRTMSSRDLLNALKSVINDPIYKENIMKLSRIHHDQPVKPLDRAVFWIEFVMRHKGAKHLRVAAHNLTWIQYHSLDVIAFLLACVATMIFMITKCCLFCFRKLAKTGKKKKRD

[2] = molecular target: T1, UDP-glucuronosyltransferase 2B17; assay: Drug metabolism assessed as recombinant human C-terminal His-tagged UGT2B17-mediated 16-epiestriol-16-glucuronide formation after 15 to 60 mins by Michaelis-Menten equation analysis in presence of UDPGA; settings: recombinant enzyme
Liver microsome [3] = assay: Drug metabolism in human liver microsomes assessed as 16-epiestriol-16-glucuronide formation after 15 to 60 mins by Michaelis-Menten equation analysis in presence of UDPGA
Procedure, shortened: (§1)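 Pooled human liver microsomes (30 donors), 0.5 or 10 µg, with alamethicin at 5% of total protein. Incubated with 50 mM phosphate pH 7.4, 10 mM MgCl₂, 5 mM UDPGA and 10% DMSO for 15–60 min at 37°C. Each glucuronide regioisomer quantified by HPLC, in triplicate, with substrate consumption at or below 10%.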

[4] = molecular target: T2, UDP-glucuronosyltransferase 1A8 (Homo sapiens, UniProt Q9HAW9); assay: Drug metabolism assessed as recombinant human C-terminal His-tagged UGT1A8-mediated 16-epiestriol-3-glucuronide formation after 15 to 60 mins by Michaelis-Menten equation analysis in presence of UDPGA; settings: recombinant enzyme
T2 sequence (Q9HAW9 whole entry): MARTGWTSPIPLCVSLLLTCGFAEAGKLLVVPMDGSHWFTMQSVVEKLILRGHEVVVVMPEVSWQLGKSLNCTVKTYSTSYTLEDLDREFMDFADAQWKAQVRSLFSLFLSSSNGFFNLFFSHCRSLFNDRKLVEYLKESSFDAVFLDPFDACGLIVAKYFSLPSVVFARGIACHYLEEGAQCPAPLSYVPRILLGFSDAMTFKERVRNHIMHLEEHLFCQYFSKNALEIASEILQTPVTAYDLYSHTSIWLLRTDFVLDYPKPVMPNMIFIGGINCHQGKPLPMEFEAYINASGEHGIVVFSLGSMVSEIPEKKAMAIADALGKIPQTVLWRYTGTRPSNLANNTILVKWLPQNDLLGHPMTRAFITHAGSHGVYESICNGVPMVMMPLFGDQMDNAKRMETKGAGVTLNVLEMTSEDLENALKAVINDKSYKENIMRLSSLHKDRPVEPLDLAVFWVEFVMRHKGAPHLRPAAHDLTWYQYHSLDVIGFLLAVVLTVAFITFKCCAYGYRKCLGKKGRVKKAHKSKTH

[5] = molecular target: T1, UDP-glucuronosyltransferase 2B17; assay: Drug metabolism assessed as recombinant human C-terminal His-tagged UGT2B17-mediated 13-epiestradiol-17-glucuronide formation at 200 uM after 15 to 60 mins by HPLC analysis in presence of UDPGA; settings: recombinant enzyme
Procedure, shortened: (§2)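 Screening at a single substrate concentration of 200 μM, in triplicate. The reaction used 5 or 50 µg of UGT-enriched insect cell membranes in 50 mM phosphate pH 7.4 with 10 mM MgCl₂ and 5 mM UDPGA, 10% final DMSO. Incubation was 15–60 min at 37°C. Perchloric acid stopped the reaction and supernatants were analysed by HPLC. Controls lacked UDPGA. Rates were normalized to relative UGT expression level.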

[6] = molecular target: T3, UDP-glucuronosyltransferase 2B7 (Homo sapiens, UniProt P16662); assay: Drug metabolism assessed as recombinant human C-terminal His-tagged UGT2B7-mediated 13-epiestradiol-17-glucuronide formation at 200 uM after 15 to 60 mins by HPLC analysis in presence of UDPGA; settings: recombinant enzyme; procedure, shortened: as §2
T3 sequence (P16662 whole entry): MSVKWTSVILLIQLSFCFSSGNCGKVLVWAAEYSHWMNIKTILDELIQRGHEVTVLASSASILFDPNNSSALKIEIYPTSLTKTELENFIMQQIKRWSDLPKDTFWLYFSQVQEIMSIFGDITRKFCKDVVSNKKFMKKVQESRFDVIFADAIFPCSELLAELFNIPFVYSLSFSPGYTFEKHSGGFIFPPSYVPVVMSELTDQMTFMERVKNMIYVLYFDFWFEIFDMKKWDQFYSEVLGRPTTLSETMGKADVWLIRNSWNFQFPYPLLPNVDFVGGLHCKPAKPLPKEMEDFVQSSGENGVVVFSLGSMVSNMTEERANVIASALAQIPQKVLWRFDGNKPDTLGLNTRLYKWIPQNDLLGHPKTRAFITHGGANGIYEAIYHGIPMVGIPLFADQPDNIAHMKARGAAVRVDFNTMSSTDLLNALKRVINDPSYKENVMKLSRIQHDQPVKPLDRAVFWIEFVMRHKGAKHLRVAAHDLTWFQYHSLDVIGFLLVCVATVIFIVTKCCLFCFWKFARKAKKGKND

Liver microsome [7] = assay: Drug metabolism in human liver microsomes assessed as estriol-3-glucuronide formation after 15 to 60 mins by Michaelis-Menten equation analysis in presence of UDPGA; procedure, shortened: as §1
[8] = molecular target: T3, UDP-glucuronosyltransferase 2B7; assay: Drug metabolism assessed as recombinant human C-terminal His-tagged UGT2B7-mediated estriol-16-glucuronide formation after 15 to 60 mins by Michaelis-Menten equation analysis in presence of UDPGA; settings: recombinant enzyme
Procedure, shortened: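 Kinetics with His-tagged UGT-enriched insect-cell membranes (5 or 50 µg): aglycone 0.2–300 µM in 10% DMSO, 5 mM UDPGA, 10 mM MgCl₂, 50 mM phosphate pH 7.4, 15–60 min at 37°C. Substrate consumption kept at or below 10%. Glucuronides quantified by HPLC in triplicate, rates normalized to expression, and data fitted to Michaelis-Menten.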

## C[C@]12CC[C@@H]3c4ccc(O)cc4CC[C@H]3[C@@H]1C[C@H](O)[C@@H]2O [EPIESTRIOL]
[1]
  Drug metabolism: metabolite_detected
[2]
  Drug metabolism: 5 pmol/min/mg
Liver microsome [3]
  Km: 33 µM
  Vmax: 8011 pmol/min/mg
[4]
  Drug metabolism: 0.5 pmol/min/mg

## C[C@@]12CC[C@@H]3c4ccc(O)cc4CC[C@H]3[C@@H]1CC[C@@H]2O
[5]
  Drug metabolism: metabolite_detected
[6]
  Drug metabolism: metabolite_detected

## C[C@]12CC[C@@H]3c4ccc(O)cc4CC[C@H]3[C@@H]1C[C@@H](O)[C@@H]2O [ESTRIOL]
Liver microsome [7]
  Km: 313 µM
  Vmax: 95 pmol/min/mg
[8]
  Drug metabolism: 1200 pmol/min/mg
